This passage reports Repellency results from ChEMBL document CHEMBL3044618, “Repellent constituents of essential oil of Cymbopogon distans aerial parts against two stored-product insects” (2011).

The structures appear in SMILES notation.

Common to all, as to assay type: functional
Assay [1] concerns Liposcelis bostrychophila. The assay is described as follows: Insecticidal activity against adult Liposcelis bostrychophila (booklice) assessed as repellent activity at 13 nL/cm2 after 4 hr. In short, it runs like this:
(§1)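 Adult booklice, about 2 weeks old, from dark cultures at 28–30 °C and 70–80% RH on milk powder/active yeast/flour (1:1:1). Half of a 6 cm filter paper received 150 μL of sample in acetone; the other half received acetone; both were air-dried. Papers were placed in Fluon-coated 6 cm Petri dishes. Insects on each half were counted at 2 and 4 h. PR = (Nc−Nt)/(Nc+Nt)×100. Five replicates, repeated three times.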

Assay [2] relates to Liposcelis bostrychophila. Kind of assay: Insecticidal activity against adult Liposcelis bostrychophila (booklice) assessed as repellent activity at 26 nL/cm2 after 2 hr. In short, it runs like this:
as §1

The test system of assay [3] is Liposcelis bostrychophila. The assay is described as follows: Insecticidal activity against adult Liposcelis bostrychophila (booklice) assessed as repellent activity at 1.6 nL/cm2 after 2 hr. The essentials:
as §1

Assay [4] has as its system Tribolium castaneum. The assay is described as follows: Insecticidal activity against adult Tribolium castaneum (red flour beetle) assessed as repellent activity at 16 nL/cm2 after 4 hr. In short, it runs like this: (§2)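 Adult T. castaneum, about 2 weeks old, reared on wheat flour plus yeast (10:1, w/w) in the dark at 28–30 °C and 70–80% RH. In Fluon-coated 9 cm dishes, half of a 9 cm filter paper received 500 μL of acetone solution and the other half received acetone, then both were air-dried. Insects on each half were counted at 2 and 4 h. Percent repellency was computed from the counts. Five replicates, three runs.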

Assay [5] has as its system Tribolium castaneum. Kind of assay: Insecticidal activity against adult Tribolium castaneum (red flour beetle) assessed as repellent activity at 0.016 nL/cm2 after 2 hr. The essentials:
as §2

Assay [6] relates to Tribolium castaneum. The assay is described as follows: Insecticidal activity against adult Tribolium castaneum (red flour beetle) assessed as repellent activity at 0.16 nL/cm2 after 2 hr. In short, it runs like this:
as §2

Assay [7] deals with Liposcelis bostrychophila. Kind of assay: Insecticidal activity against adult Liposcelis bostrychophila (booklice) assessed as repellent activity at 26 nL/cm2 after 4 hr. The essentials:
as §1

For assay [8], the system named is Liposcelis bostrychophila. Kind of assay: Insecticidal activity against adult Liposcelis bostrychophila (booklice) assessed as repellent activity at 6.4 nL/cm2 after 2 hr. In short, it runs like this: as §1
The subject of assay [9] is Tribolium castaneum. The assay is described as follows: Insecticidal activity against adult Tribolium castaneum (red flour beetle) assessed as repellent activity at 16 nL/cm2 after 2 hr. The essentials: as §2
For assay [10], the system named is Liposcelis bostrychophila. Kind of assay: Insecticidal activity against adult Liposcelis bostrychophila (booklice) assessed as repellent activity at 6.4 nL/cm2 after 4 hr. The essentials: as §1
In assay [11] the test system is Liposcelis bostrychophila. Kind of assay: Insecticidal activity against adult Liposcelis bostrychophila (booklice) assessed as repellent activity at 13 nL/cm2 after 2 hr. In short, it runs like this: as §1
For assay [12], the system named is Liposcelis bostrychophila. The assay is described as follows: Insecticidal activity against adult Liposcelis bostrychophila (booklice) assessed as repellent activity at 3.2 nL/cm2 after 4 hr. In short, it runs like this:
as §1

For assay [13], the system named is Tribolium castaneum. The assay is described as follows: Insecticidal activity against adult Tribolium castaneum (red flour beetle) assessed as repellent activity at 1.6 nL/cm2 after 2 hr. The essentials: as §2
The subject of assay [14] is Liposcelis bostrychophila. Kind of assay: Insecticidal activity against adult Liposcelis bostrychophila (booklice) assessed as repellent activity at 3.2 nL/cm2 after 2 hr. In short, it runs like this: as §1
Assay [15] relates to Tribolium castaneum. The assay is described as follows: Insecticidal activity against adult Tribolium castaneum (red flour beetle) assessed as repellent activity at 0.0016 nL/cm2 after 4 hr. The essentials:
as §2

The subject of assay [16] is Tribolium castaneum. The assay is described as follows: Insecticidal activity against adult Tribolium castaneum (red flour beetle) assessed as repellent activity at 0.0016 nL/cm2 after 2 hr. The essentials: as §2
Assay [17] has as its system Tribolium castaneum. The assay is described as follows: Insecticidal activity against adult Tribolium castaneum (red flour beetle) assessed as repellent activity at 0.016 nL/cm2 after 4 hr. The essentials:
as §2

For assay [18], the system named is Liposcelis bostrychophila. The assay is described as follows: Insecticidal activity against adult Liposcelis bostrychophila (booklice) assessed as repellent activity at 1.6 nL/cm2 after 4 hr. The essentials: as §1
Assay [19] deals with Tribolium castaneum. The assay is described as follows: Insecticidal activity against adult Tribolium castaneum (red flour beetle) assessed as repellent activity at 0.16 nL/cm2 after 4 hr. The essentials: as §2
Assay [20] has as its system Tribolium castaneum. Kind of assay: Insecticidal activity against adult Tribolium castaneum (red flour beetle) assessed as repellent activity at 1.6 nL/cm2 after 4 hr. The essentials:
as §2

Consider `CC(C)=CCC[C@@H](C)CCO` [(+)-CITRONELLOL], for which the Repellency was found to be 76% in assay [1]; 96% in assay [2]; 28% in [3]; 96% in assay [4]; 44% in assay [5]; 64% in assay [6]. Further, the Repellency in assay [7] is listed as 82%; in assay [8], 66%; in [9], 88%; in assay [10], 64%; in assay [11], 66%; in [12], 44%. Besides, the Repellency in assay [13] is recorded as 82.5%; in assay [14] it was 52%; in [15], 36%; in assay [16], 40%; in assay [17] it was 48%; in assay [18], 32%. For the same molecule, the Repellency in assay [19] is given as 66%; in assay [20], 75%.
As for `CCN(CC)C(=O)c1cccc(C)c1` [DIETHYLTOLUAMIDE], the Repellency in assay [1] came out at 94%; in assay [2] it was 96%; in assay [3] it was 46%; in [4] it was 90%; in assay [5] it was 0%; in assay [6], 0%. Moreover, the Repellency stood at 94% in assay [7]; 84% in assay [8]; 92% in assay [9]; 92% in assay [10]; 100% in assay [11]; 64% in [12]. For the same molecule, the Repellency in [13] is given as 6%; in assay [14], 82%; in assay [15] it was -46%; in [16], -34%; in assay [17], -4%; in assay [18], 42%. Moreover, the Repellency in [19] is recorded as -16%; in assay [20], -12%.
For `C=C(C)[C@H]1CC=C(C)CC1` [D-LIMONENE], the Repellency in assay [1] was 30%; in [2], 36%; in [3], -6%; in [4], -4%; in assay [5], -36%; in assay [6], 2%. Also, the Repellency in assay [7] is 40%; in assay [8], -20%; in [9], 20%; in [10] it was -18%; in [11], -4%; in assay [12], -22%. Also, the Repellency is reported as -22% in [13]; -10% in assay [14]; 12% in [15]; 20% in assay [16]; -36% in [17]; -4% in [18]. The Repellency is 8% in assay [19] and -44% in [20].
Consider `CC(C)=CCC/C(C)=C/CO` [GERANIOL], for which the Repellency was 82.5% in [1]; 86% in assay [2]; 42% in [3]; 86% in [4]; -12% in [5]; 14% in assay [6]. The Repellency in assay [7] is listed as 92%; in assay [8], 90%; in assay [9] it was 96%; in assay [10], 96%; in assay [11], 95%; in assay [12] it was 74%. In addition, the Repellency in [13] is on record as 58%; in assay [14] it was 84%; in assay [15] it was -14%; in [16] it was -10%; in assay [17] it was -10%; in assay [18] it was 44%. For the same molecule, the Repellency is 14% in assay [19] and 60% in assay [20].
As to `CC(C)=CCC[C@@H](C)CC=O` [CITRONELLAL], the Repellency in assay [1] was 4%; in [2] it was 36%; in assay [3] it was -10%; in assay [4] it was -4%; in [5], 4%; in assay [6], 10%. The Repellency in assay [7] is on record as 34%; in [8] it was 20%; in assay [9], 16%; in [10], 6%; in [11], -10%; in [12], 12%. Moreover, the Repellency was -12% in assay [13]; -4% in assay [14]; 0% in assay [15]; -20% in assay [16]; -16% in assay [17]; -10% in [18]. Besides, the Repellency is reported as 6% in assay [19] and -16% in assay [20].
